The subject of one assay is Leishmania donovani. Put plainly: In vitro antiparasitic activity against Leishmania donovani was tested by sigmoidal regression analysis. Type of assay: functional. The method, boiled down: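 Mouse peritoneal macrophages (female CD1, starch-elicited, harvested 24 h) infected with L. donovani amastigotes (strain MHOM/ET/67/L82, hamster spleen) or T. cruzi Y-strain trypomastigotes (5:1, from MDCK overlay). Infected cells exposed to a 3-fold dilution series in quadruplicate for 5 days (L. donovani) or 3 days (T. cruzi). Giemsa-stained slides scored for % macrophages cleared of amastigotes versus untreated cultures. ED50 by sigmoidal regression.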

For assay [1], the target named is T1, Dihydrolipoyl dehydrogenase, mitochondrial (Sus scrofa) (UniProt P09623).
T1 sequence (whole entry): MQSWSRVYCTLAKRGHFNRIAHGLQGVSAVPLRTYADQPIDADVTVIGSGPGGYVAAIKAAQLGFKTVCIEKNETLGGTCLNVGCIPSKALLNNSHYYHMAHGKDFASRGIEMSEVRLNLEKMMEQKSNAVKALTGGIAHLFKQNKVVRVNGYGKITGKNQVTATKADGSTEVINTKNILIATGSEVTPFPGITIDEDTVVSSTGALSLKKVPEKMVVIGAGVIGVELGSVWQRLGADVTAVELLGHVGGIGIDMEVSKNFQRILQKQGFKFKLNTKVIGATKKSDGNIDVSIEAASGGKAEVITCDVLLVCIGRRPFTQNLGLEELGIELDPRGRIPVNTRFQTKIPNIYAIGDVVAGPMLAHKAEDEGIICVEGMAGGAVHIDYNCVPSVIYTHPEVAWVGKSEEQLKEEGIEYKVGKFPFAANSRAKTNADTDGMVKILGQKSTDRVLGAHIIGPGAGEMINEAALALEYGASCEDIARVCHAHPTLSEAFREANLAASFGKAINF
The experiment in a line: The second order rate constant of the pig heart LipDH (lipoamide dehydrogenase) catalyzed NADH oxidation. The gist of the method:
(§1)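 Recombinant T. cruzi LipDH (E. coli, purified) or pig heart LipDH, 0.1–2.5 µg/mL. Buffer was 50 mM potassium phosphate, 1 mM EDTA, pH 7.0, with 100 µM NADH and naphthoquinone at 10 µM–1.2 mM; all assays carried equal DMSO. Run at 31 °C, started with enzyme, NADH decrease followed at 340 nm. Km and Vmax from Lineweaver–Burk plots. At least duplicate.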

Assay [2] has as its system Dihydrolipoyl dehydrogenase (Trypanosoma cruzi). The experiment in a line: The second order rate constant of the TcLipDH (Trypanosoma cruzi lipoamide dehydrogenase) catalyzed NADH oxidation.
In assay [3] the test system is Trypanosoma brucei. The experiment in a line: In vitro antiparasitic activity against Trypanosoma brucei was tested by sigmoidal regression analysis.
Assay [4] addresses Trypanothione reductase (Trypanosoma cruzi) (UniProt P28593). The experiment in a line: The second order rate constant of the TcTR (Trypanosoma cruzi trypanothione reductase) catalyzed […]. The gist of the method: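 Recombinant TcTR (0.6 U) in 20 mM Hepes, 1 mM EDTA, 0.15 M KCl, pH 7.25 at 22 °C, with 200 µM NADPH and naphthoquinone at five concentrations (0–100 µM) in 1% DMSO. NADPH oxidation at 340 nm; intrinsic oxidase rate not subtracted. Km and Vmax from nonlinear Michaelis–Menten fit; kcat and kcat/Km calculated.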

In assay [5] the test system is Trypanosoma cruzi.
Assay [6] deals with T1, Dihydrolipoyl dehydrogenase, mitochondrial (Sus scrofa). Put plainly: Ratio of cytochrome c reduction and NADH oxidation by pig heart LipDH (pig heart lipoamide dehydrogenase) at 50 uM concentration, cytochrome c assay. The method, boiled down:
(§2)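 T. cruzi or pig heart LipDH in 50 mM potassium phosphate pH 7.0 with 100 µM NADH, 50 µM cytochrome c and 50 µM naphthoquinone at 31 °C. Cytochrome c reduction read at 550 nm; NADH oxidation measured at 340 nm in the same conditions without cytochrome c. One-electron reduction % = cytochrome c rate ÷ (2 × NADH rate). At least duplicate.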

The subject of assay [7] is Trypanosoma cruzi. Put plainly: Ratio of cytochrome c reduction and NADH oxidation by TcLipDH (Trypanosoma cruzi lipoamide dehydrogenase) at 50 uM concentration, in cytochrome c assay. The method, boiled down:
as §2

The target in assay [8] is T1, Dihydrolipoyl dehydrogenase, mitochondrial (Sus scrofa). Put plainly: Second order rate constant of the pig heart LipDH (lipoamide dehydrogenase) catalyzed NADH oxidation. The gist of the method: as §1
Assay [9] has as its system Trypanosoma cruzi. Put plainly: The second oder rate constant of the TcLipDH (Trypanosoma cruzi lipoamide dehydrogenase) catalyzed NADH oxidation. The gist of the method:
as §1

Assay [10] deals with Trypanosoma cruzi. The experiment in a line: Vmax is the maximum velocity of the TcLipDH (Trypanosoma cruzi lipoamide dehydrogenase) catalyzed NADH oxidation. The method, boiled down: (§3)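 Recombinant TcLipDH expressed in E. coli, 0.1–2.5 µg/mL. 50 mM potassium phosphate, 1 mM EDTA, pH 7.0, 31 °C, with 100 µM NADH and naphthoquinone varied from 10 µM to 1.2 mM. DMSO was constant in all assays. NADH decrease followed at 340 nm. Km, Vmax and kcat came from Lineweaver-Burk plots, with kcat/Km derived. At least duplicate.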

For assay [11], the system named is Trypanosoma cruzi. Put plainly: The Michaelis-Menten constant for NADH oxidation by TcLipDH (Trypanosoma cruzi lipoamide dehydrogenase).
In assay [12] the target is T1, Dihydrolipoyl dehydrogenase, mitochondrial (Sus scrofa). Put plainly: Ratio of cytochrome c reduction and NADH oxidation by pig heart LipDH (lipoamide dehydrogenase) at 50 uM concentration, in cytochrome c assay. The gist of the method:
as §2

In assay [13] the test system is Trypanosoma brucei. The experiment in a line: In vitro antiparasitic activity against Trypanosoma brucei was tested by sigmoidal regression analysis at 30 uM; IA is inactive. The assay is classed as functional, organism-based. The gist of the method:
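T. b. brucei S427 bloodstream trypomastigotes at 2 × 10⁵/mL in HMI-18 medium, in triplicate, with a 3-fold dilution series starting at 30 µM. Incubated 3 days at 37 °C in 5% CO₂. Pentamidine served as positive control. Viability read by tetrazolium colorimetric assay on day 3. ED50 by sigmoidal regression.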

The test system of assay [14] is Trypanosoma cruzi. Put plainly: The second order rate constant of the TcLipDH (Trypanosoma cruzi lipoamide dehydrogenase) catalyzed NADH oxidation. The gist of the method:
as §3

The target in assay [15] is Trypanothione reductase (Trypanosoma cruzi) (UniProt P28593). The experiment in a line: Rate of NADPH oxidation by TcTR in presence of 100 uM NQ was determined in comparison to intrinsic oxidase activity. The gist of the method: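 Quinone reductase activity of recombinant TcTR measured as NADPH oxidation at 340 nm. Buffer was 20 mM Hepes, 1 mM EDTA, 0.15 M KCl, pH 7.25, with 250 µM NADPH at 25 °C. Rate with naphthoquinone (100 µM for line 8, 25 µM for line 9) divided by intrinsic oxidase rate of enzyme plus NADPH alone. Mean of at least two measurements.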
Chain of Trypanothione reductase (Trypanosoma cruzi) (P28593 whole entry, looked up): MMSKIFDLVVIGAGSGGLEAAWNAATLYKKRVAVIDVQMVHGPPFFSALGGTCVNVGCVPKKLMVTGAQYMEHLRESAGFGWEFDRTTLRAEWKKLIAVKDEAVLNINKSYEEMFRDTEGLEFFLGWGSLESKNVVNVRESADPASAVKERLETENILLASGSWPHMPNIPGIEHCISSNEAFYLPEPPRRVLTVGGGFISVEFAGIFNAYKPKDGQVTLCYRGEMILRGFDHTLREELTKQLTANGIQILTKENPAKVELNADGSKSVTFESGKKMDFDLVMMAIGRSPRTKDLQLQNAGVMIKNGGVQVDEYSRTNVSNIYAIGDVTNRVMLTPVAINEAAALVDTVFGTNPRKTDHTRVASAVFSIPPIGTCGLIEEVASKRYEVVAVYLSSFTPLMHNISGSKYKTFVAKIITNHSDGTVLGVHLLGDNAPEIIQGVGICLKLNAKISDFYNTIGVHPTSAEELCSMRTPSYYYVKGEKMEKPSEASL

The record followed here is ChEMBL document CHEMBL1134791, “2- and 3-substituted 1,4-naphthoquinone derivatives as subversive substrates of trypanothione reductase and lipoamide dehydrogenase from Trypanosoma cruzi: synthesis and correlation between redox cycling activities and in vitro cytotoxicity” (J Med Chem, 2001).

In general, Vmax refers to the top rate of the reaction or transport when substrate is in excess. The term Km denotes the substrate concentration at which the rate is half of its maximum.

Each structure is given as a SMILES string. Active and inactive are the calls of the source. The calls are words filed in the database; no cut-off is given here. Bounds are passed on as bounds.

Turning to `CC1=C(CCCNC(=O)OC(C)(C)C)C(=O)c2ccccc2C1=O`, the ED50 in the assay with Leishmania donovani is 29.4 µM. Besides, the k cat/Km in assay [1] was 3.4 10e4 M-1 s-1; in assay [2], 8.4 10e4 M-1 s-1.

Turning to `CC1=C(NCCCN2CCN(CCCN)CC2)C(=O)c2ccccc2C1=O`, the ED50 with Trypanosoma brucei [3] is above 12.5 µM.

In the assay with Leishmania donovani, `CC1=C(CCC(=O)NCCCN2CCN(CCCNC(=O)CCC3=C(C)C(=O)c4ccccc4C3=O)CC2)C(=O)c2ccccc2C1=O` displayed an ED50 above 46 µM. The k cat/Km in assay [4] is 4.4 10e4 M-1 s-1. In addition, in the assay with Trypanosoma cruzi [5], the x fold was found to be 1000 µM.

`CC1=C(CCC(=O)O)C(=O)c2ccccc2C1=O`: the ED50 in the assay on Leishmania donovani is above 30 µM. The Reduction is 0.5% in assay [6] and 3% with Trypanosoma cruzi [7]. For the same compound, the k cat/Km in assay [8] is 3.2 10e4 M-1 s-1; in assay [2] it was 6.6 10e4 M-1 s-1.

On to `CC1=C(CCCNC(=O)OC(C)(C)C)C(=O)c2c(O)cccc2C1=O`, for which, in the assay with Leishmania donovani, the ED50 was 10 µM. The results for the k cat/Km (in assay [1]; with Trypanosoma cruzi [9]) were 3.5 10e4 M-1 s-1 and 23 10e4 M-1 s-1, respectively. Further, the Vmax in the assay with Trypanosoma cruzi [10] turned out to be 8.24 µM/min/mg. For the same compound, in the assay with Trypanosoma cruzi [11], the Michaelis-Menten constant (Km) was 30 µM.

For `CC1=CC(=O)c2ccccc2C1=O`, the Reduction came out at 8.1% in assay [12] and 12.7% in the assay with Trypanosoma cruzi [7]. Also, the IA result in the assay on Trypanosoma brucei [13] was “inactive”. The k cat/Km is 1 10e4 M-1 s-1 in assay [4] and 13 10e4 M-1 s-1 in assay [8]. Besides, the Km in the assay with Trypanosoma cruzi [11] stood at 170 µM.

Regarding `CC1=C(CCC(=O)O)C(=O)c2c(O)cccc2C1=O`, in the assay on Leishmania donovani, the ED50 was 72 µM. The k cat/Km in [1] is 2.4 10e4 M-1 s-1; in [2], 10.2 10e4 M-1 s-1. For the same compound, the Reduction is 1.6% in [12] and 6.6% in the assay with Trypanosoma cruzi [7].

As to `CC1=CC(=O)c2c(O)cccc2C1=O`, the k cat/Km is 29 10e4 M-1 s-1 in [1] and 48 10e4 M-1 s-1 in the assay with Trypanosoma cruzi [14]. Besides, the figures for the Reduction (in assay [12]; with Trypanosoma cruzi [7]) were 15.4% and 26.1%, respectively. The Vmax in the assay with Trypanosoma cruzi [10] came to 22.9 µM/min/mg. Also, the Km in the assay with Trypanosoma cruzi [11] was determined as 40 µM.

On to `CC1=C(CCC(=O)NCCCN2CCN(C)CC2)C(=O)c2c(O)cccc2C1=O`, for which, in assay [1], the k cat/Km was 6.1 10e4 M-1 s-1. In addition, the Reduction was 0.6% in [12] and 1.9% with Trypanosoma cruzi [7].

Regarding `CC1=C(CCC(=O)NCCCN2CCN(C)CC2)C(=O)c2ccccc2C1=O`, the ED50 in the assay with Leishmania donovani is above 30 µM. The k cat/Km was 2.6 10e4 M-1 s-1 in [1] and 3 10e4 M-1 s-1 in assay [2]. For the same compound, the Reduction in assay [12] is 0.8%; with Trypanosoma cruzi [7] it was 1.6%. Besides, in [15], the x fold came out at 7.
